Tests used:
[1] = tested on: tenosynovial giant cell tumor (TGCT); conditions: 3 of the 4 TGCT patients; cited from earlier work
[2] = tested on: tenosynovial giant cell tumor (TGCT); assay: Tumor response by RECIST 1.1; type: in vivo, human
patients with TGCT = conditions: cited from earlier work
[3] = tested on: advanced solid tumors (MEC, GIST, ATC, malignant effusions, miscellaneous tumor types); type: in vivo, human
In short: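 Adults with advanced, incurable tumours received 1,000 mg/day, split 600 mg morning and 400 mg evening, continued to progression or unacceptable toxicity. Response was assessed locally by imaging at baseline and every 2 months per RECIST version 1.1, with readings not blinded to visit order. Data cutoff was 31 January 2018.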

[4] = tested on: tenosynovial giant cell tumor (TGCT); conditions: patients with TGCT, usually; cited from earlier work
[5] = tested on: patients with advanced solid tumors (TGCT and non-TGCT cohorts); assay: Drug exposure: treatment duration, dose reductions, drug holidays; type: in vivo, human
In short: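 Adult patients at 12 US centres took 1,000 mg/day (600 mg morning, 400 mg evening) until progression or unacceptable toxicity. Dose changes, usually in 200 mg/day steps, and temporary holds for toxicity or other reasons were allowed. Exposure was tallied to the 31 January 2018 cutoff. Months were computed as days divided by 30.4167.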

[6] = tested on: patients with advanced solid tumors (TGCT and non-TGCT cohorts); assay: Safety: adverse events, laboratory assessments, ECG; type: in vivo, human
[7] = 13 TGCT subjects that remained on treatment, as of February 2021

FC(F)(F)c1ccc(CNc2ccc(Cc3c[nH]c4ncc(Cl)cc34)cn2)cn1 [pexidartinib]
RECIST response in patients who had previously received other TKI treatment [1]: 75%
median DOR [2, 7]: 1,529 days
median PFS [2, 7]: 1,764 days
patients with TGCT who achieved a response, RECIST 1.1 ([2]; CR + PR, of 39 FAS): 24 patients
PR, RECIST 1.1 ([2]; TGCT): 22 patients
complete response (CR), RECIST 1.1 ([2]; TGCT): 2 patients
patients who progressed while on therapy, modified tumor response criteria ([2]; TGCT): 3 patients
patients with SD that lasted for at least 6 months, RECIST 1.1 ([2]; TGCT): 8 patients
patients with at least a 50% reduction in sum of longest tumor diameter ([2]; TGCT): Fifteen
disease control rate (DCR = CR + PR + SD), RECIST 1.1 ([2]; TGCT FAS (n = 39)): 82%
disease control rate (DCR = CR + PR + SD), RECIST 1.1 ([2]; TGCT efficacy-evaluable (n = 37)): 86%
objective response rate (ORR), RECIST 1.1 per local reading ([2]; TGCT efficacy-evaluable population (n = 37)): 65%
25th percentile for duration of response (DOR) ([2]; TGCT, RECIST 1.1): 943 days
ORR, RECIST 1.1 ([2]; both the FAS and efficacy-evaluable TGCT populations): over 60%
time of presentation of serious liver toxicity (patients with TGCT; all cases, weeks of treatment): ≤ 8 weeks
isolated aminotransferase elevations, share of hepatic adverse reactions (patients with TGCT; long-term treatment): > 90%
patients with prolonged (>6 months) SD ([3]; non-TGCT): 6 patients
median progression-free survival (PFS) ([3]; non-TGCT patients): 56 days
patients with partial response (PR) ([3]; non-TGCT population (n = 52)): 1 patients
patients with stable disease (SD) as best response ([3]; non-TGCT population (n = 52)): Fifteen
time to radiologic response [4]: ≤ 4 months
patients who had a drug holiday ([5]; of the 39 patients with TGCT): 27 (69%) n (%)
patients who required dose reduction ([5]; of the 39 patients with TGCT): 24 (62%) n (%)
patients who experienced a drug holiday ([5]; of the 91 patients): 40 (44%) n (%)
patients who required dose reduction ([5]; of the 91 patients): 30 (33%) n (%)
cases meeting Hy's law criteria ([6]; all 91 patients): no cases that met criteria for Hy's law
decreases in platelets, hemoglobin, white blood cells (neutrophils, lymphocytes): grade ([6]; all patients): generally grade 2 or less
electrocardiogram abnormalities ([6]; all patients): No patient had clinically significant electrocardiogram abnormalities
AST increase, treatment-related AE of grade ≥ 3 ([6]; non-TGCT patients): 4%
fatigue, treatment-related AE of grade ≥ 3 ([6]; non-TGCT patients): 6%
hypophosphatemia, treatment-related AE of grade ≥ 3 ([6]; non-TGCT patients): 4%
patients with grade 3 elevations in aminotransferase levels ([6]; of the 91 patients): 6 patients
alanine aminotransferase increase, grade ≥ 3 treatment-related AE ([6]; patients with TGCT): 10%
aspartate aminotransferase (AST) increase, grade ≥ 3 treatment-related AE ([6]; patients with TGCT): 8%
hypophosphatemia, grade ≥ 3 treatment-related AE ([6]; patients with TGCT): 10%
nausea, treatment-related AE ([6]; patients with TGCT): 56%
periorbital edema, treatment-related AE ([6]; patients with TGCT): 39%
pruritus, treatment-related AE ([6]; patients with TGCT): 31%
